# Experimental data: ChEMBL document CHEMBL1208776, “Design, synthesis and evaluation of a novel double pro-drug: INX-08189. A new clinical candidate for hepatitis C virus” (Bioorg Med Chem Lett, 2010)
# Experiments:
# Hepatitis C virus = assay: Antiviral activity against HCV genotype 1b in Huh7 cells assessed as inhibition of viral replication by cell-based replicon assay; type: functional, organism-based, Hepacivirus hominis; settings: Huh-7
# [1] = Cytotoxicity against human HuH7 cells; type: cell-based, Huh-7
# Caco-2 = assay: (§1) Permeability across human Caco-2 cells from apical to basolateral side in human Caco2 cell membrane; type: ADME, cell-based
# Outline: (§2)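 Caco-2 monolayers were grown for 27 days (resistance 600 ohms/cm²). Apical-to-basal transport was measured as % transported in 80 min, with permeability expressed in cm/s.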
# [2] = as §1; type: ADME, cell-based; settings: read-out: permeability; outline: as §2
# Carboxypeptidase A = assay: Half life in carboxypeptidase A assay
# Hepatocyte = assay: Cmax in primary human hepatocytes after 2uM treatment; type: ADME, cell-based
# Outline: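 Primary human hepatocytes were incubated with 2 µM compound. Intracellular 2′-C-methyl guanosine triphosphate was measured over 48 h and expressed as pmol/10⁶ cells. Cmax and decay half-life were estimated from the time course.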
# [3] = human, HuH7 cells, read-out: CC50
SMILES,EC50 (Hepatitis C virus),EC90 (Hepatitis C virus),"CC50 [1, 3]",permeability (Caco-2),"CC50 ([1]; Homo sapiens, Huh-7)",Papp A→B [2],half-life (Carboxypeptidase A),Cmax_triphosphate (Hepatocyte)
C[C@H](NP(=O)(OC[C@H]1O[C@@H](n2cnc3c(=O)[nH]c(N)nc32)[C@](C)(O)[C@@H]1O)Oc1cccc2ccccc12)C(=O)OCC(C)(C)C (stereo partly drawn),72 nM,270 nM,> 100000 nM,< 0.5%,–,–,–,–
COc1nc(N)nc2c1ncn2[C@@H]1O[C@H](COP(=O)(N[C@@H](C)C(=O)OCc2ccccc2)Oc2cccc3ccccc23)[C@@H](O)[C@@]1(C)O (stereo partly drawn),30 nM,100 nM,–,–,12000 nM,4.02 ×10⁻⁶ cm/s,–,–
CCCOC(=O)[C@H](C)NP(=O)(OC[C@H]1O[C@@H](n2cnc3c(OC)nc(N)nc32)[C@](C)(O)[C@@H]1O)Oc1cccc2ccccc12 (stereo partly drawn),30 nM,100 nM,–,–,13000 nM,–,–,–
COc1nc(N)nc2c1ncn2[C@@H]1O[C@H](COP(=O)(N[C@@H](C)C(=O)OC(C)C)Oc2cccc3ccccc23)[C@@H](O)[C@@]1(C)O (stereo partly drawn),540 nM,1700 nM,–,–,> 100000 nM,–,–,–
COc1nc(N)nc2c1ncn2[C@@H]1O[C@H](COP(=O)(N[C@@H](C)C(=O)OC2CCCCC2)Oc2cccc3ccccc23)[C@@H](O)[C@@]1(C)O (stereo partly drawn),30 nM,90 nM,–,–,6000 nM,–,–,–
COc1nc(N)nc2c1ncn2[C@@H]1O[C@H](COP(=O)(N[C@@H](C)C(=O)OC2CCCC2)Oc2cccc3ccccc23)[C@@H](O)[C@@]1(C)O (stereo partly drawn),30 nM,80 nM,–,–,9000 nM,–,–,–
COc1nc(N)nc2c1ncn2[C@@H]1O[C@H](COP(=O)(N[C@@H](C)C(=O)OCCC(C)(C)C)Oc2cccc3ccccc23)[C@@H](O)[C@@]1(C)O (stereo partly drawn),20 nM,80 nM,–,–,14000 nM,–,–,–
COc1nc(N)nc2c1ncn2[C@@H]1O[C@H](COP(=O)(N[C@H](C)C(=O)OCC(C)(C)C)Oc2cccc3ccccc23)[C@@H](O)[C@@]1(C)O (stereo partly drawn),240 nM,580 nM,–,–,51000 nM,–,–,–
COc1nc(N)nc2c1ncn2[C@@H]1O[C@H](COP(=O)(N[C@@H](CCSC)C(=O)OCC(C)(C)C)Oc2cccc3ccccc23)[C@@H](O)[C@@]1(C)O (stereo partly drawn),60 nM,190 nM,–,–,28000 nM,–,–,–
COc1nc(N)nc2c1ncn2[C@@H]1O[C@H](COP(=O)(N[C@@H](CC(C)C)C(=O)OCC(C)(C)C)Oc2cccc3ccccc23)[C@@H](O)[C@@]1(C)O (stereo partly drawn),70 nM,230 nM,–,–,14000 nM,–,–,–
CC[C@H](C)[C@H](NP(=O)(OC[C@H]1O[C@@H](n2cnc3c(OC)nc(N)nc32)[C@](C)(O)[C@@H]1O)Oc1cccc2ccccc12)C(=O)OCC(C)(C)C (stereo partly drawn),860 nM,2530 nM,–,–,18000 nM,–,–,–
COc1nc(N)nc2c1ncn2[C@@H]1O[C@H](COP(=O)(N[C@H](C(=O)OCC(C)(C)C)C(C)C)Oc2cccc3ccccc23)[C@@H](O)[C@@]1(C)O (stereo partly drawn),190 nM,640 nM,–,–,33000 nM,–,–,–
COc1nc(N)nc2c1ncn2[C@@H]1O[C@H](CO[P@@](=O)(N[C@@H](C)C(=O)OCC(C)(C)C)Oc2cccc3ccccc23)[C@@H](O)[C@@]1(C)O,–,–,–,–,–,–,20 min,–
COc1nc(N)nc2c1ncn2[C@@H]1O[C@H](CO[P@](=O)(N[C@@H](C)C(=O)OCC(C)(C)C)Oc2cccc3ccccc23)[C@@H](O)[C@@]1(C)O,–,–,–,–,–,–,17 min,–
COc1nc(N)nc2c1ncn2[C@@H]1O[C@H](CO)[C@@H](O)[C@@]1(C)O [BETA-2'-C-METHYL-6-O-METHYL GUANOSINE],5200 nM,21000 nM,–,–,> 100000 nM,–,–,–
COc1nc(N)nc2c1ncn2[C@@H]1O[C@H](COP(=O)(N[C@@H](C)C(=O)OCC(C)(C)C)Oc2cccc3ccccc23)[C@@H](O)[C@@]1(C)O (stereo partly drawn) [BMS-986094],10 nM,40 nM,7000 nM,2.7%,–,–,–,80 pmol/10^6cells
